Shown are actives, neighbours in structure and some others; about 0.79% of the full set was active somewhere.
bIAP activator – intestinal alkaline phosphatase (bovine) activation | purified bovine IAP, CDP-star luminescence, 30 min; hits give high values; fold of DMSO-control signal, blank-subtracted | activation factor at 20 µM | 200,000 compounds, 0.17% hits | AID 1016;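 active = activation factor of 2 or more at 20 µM, a signal rise over negative controls twice the positive control's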
hIAP inh – blocks human intestinal alkaline phosphatase. P09923. purified IAP, CDP-Star luminescence, 30 min. inhibition, % at 10 µM. 330,000 compounds, 0.12% hits. AID 2544;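 active = inhibition reaching a set limit with compound at 10 µM in the primary screen, cut at about 35% in these data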;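 also: plate controls were DMSO wells with enzyme for no effect and no-enzyme buffer wells for full effect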
Target sequence (P09923 whole entry, looked up): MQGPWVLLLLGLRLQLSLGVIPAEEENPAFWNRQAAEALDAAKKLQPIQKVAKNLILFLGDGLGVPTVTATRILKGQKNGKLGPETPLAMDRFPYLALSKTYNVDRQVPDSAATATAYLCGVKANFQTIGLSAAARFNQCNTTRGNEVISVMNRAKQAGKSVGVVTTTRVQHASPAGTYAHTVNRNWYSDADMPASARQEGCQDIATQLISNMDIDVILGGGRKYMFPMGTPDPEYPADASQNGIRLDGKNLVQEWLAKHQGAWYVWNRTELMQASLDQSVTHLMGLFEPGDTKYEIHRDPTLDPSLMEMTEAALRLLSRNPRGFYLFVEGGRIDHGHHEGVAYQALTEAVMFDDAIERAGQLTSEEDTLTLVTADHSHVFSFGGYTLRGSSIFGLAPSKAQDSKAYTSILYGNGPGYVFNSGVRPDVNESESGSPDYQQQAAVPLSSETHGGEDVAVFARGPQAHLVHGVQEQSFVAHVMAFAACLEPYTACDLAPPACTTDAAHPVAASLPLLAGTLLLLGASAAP
mIAP activ – mouse IAP activation. muIAP, CDP-Star luminescence, 30 min; hits give high values; 1 = vehicle-only enzyme signal, 0 = enzyme-free wells. activation factor at 10 µM. 330,000 compounds, 0.24% hits. AID 2805;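 active = activation factor of at least 2 at 20 µM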
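Assay system: mouse IAP enzyme / Compound: DMSO-dissolved test compounds / Timing: 30 min, room temperature / Measured by: luminescence from enzymatic CDP-Star hydrolysis / Control set: DMSO-only wells, enzyme-free buffer wells as negative control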
hIAP activ – increases human intestinal alkaline phosphatase activity; purified human IAP, CDP-Star luminescence, 30 min; hits give high values; 1 = vehicle-only enzyme, 0 = enzyme-free background; activation factor at 10 µM; 330,000 compounds, 0.16% hits; AID 2524;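 active = activation factor of the enzyme at least 2-fold when tested at 20 µM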
mIAP inh – mouse IAP inhibition. purified mouse IAP, CDP-Star luminescence, 30 min. inhibition, % at 10 µM. 330,000 compounds, 0.2% hits;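 active = inhibition of at least 40% at 10 µM in the primary screen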;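 also: plate controls were DMSO with enzyme for no effect and no enzyme wells for full effect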
bIAP inhibitor – intestinal alkaline phosphatase (bovine) inhibition | purified bovine IAP, CDP-star luminescence, 30 min | 190,000 tested, under 10 active | inhibition, % at 20 µM;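 active = over 50% inhibition of intestinal alkaline phosphatase at 20 µM in the single-dose screen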
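Incubation: 30 min reaction at room temperature / Material: purified bovine intestinal alkaline phosphatase (IAP) enzyme / Input: enzyme at 1/65,000,000 dilution / Dosing: 20 µM single dose / Signal: CDP-star luminescence signal / Reagent: CDP-star chemiluminescent phosphatase substrate, 30 µM final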
* = called active by the depositor; i = inactive; / = no result shown.

SMILES | bIAP activator | hIAP inh | mIAP activ | hIAP activ | mIAP inh | bIAP inhibitor
CC(C)(C)OC(=O)CC[C@@H](C(=O)NCCCCCCCCCCC(=O)N1CCN(C(=O)OC(C)(C)C)CC1)n1cc(CCCCCNC(=O)OC(C)(C)C)nn1 | / | 0 | 3.2* | 0.99 | -216 | /
Cc1ccc2oc(=O)n(CCC(=O)Nc3ccc(N4CCOCC4)cc3)c2c1 | / | -1 | 1 | 1 | -4 | /
C#CCOCCOCCOCCNc1nc(N2CCN(C(=O)CCCCCCCCCCNC(=O)[C@@H](CCSC)n3cc(CCO)nn3)CC2)nc(N2CCN(C(=O)CCCCCCCCCCNC(=O)[C@@H]([C@H](C)O)n3cc(C)nn3)CC2)n1 | / | -22 | 1.6 | 1.2 | -55 | /
C#CCOCCOCCOCCNc1nc(N2CCOCC2)nc(N2CCN(C(=O)[C@H]([C@@H](C)CC)n3cc(CCCN=C(N)N)nn3)CC2)n1 | 0.9 | 5 | 1.2 | 0.95 | -16 | 7
N#Cc1ccc(/C=N/NC(=S)Nc2ccc(S(=O)(=O)N3CCOCC3)cc2)cc1 | / | 0 | 0.83 | 1 | 17 | /
COCCNC(=O)c1ccc2c(c1)C(=O)c1ccccc1-2 | / | -4 | 0.98 | 1 | 2 | /
O=C(O)c1ccc(N=Nc2c(O)[nH]c3ccc(Br)cc23)cc1 | / | 9 | 0.89 | 0.91 | 11 | /
O=C(/C=C/c1ccc(O)c(O)c1)OCCc1ccccc1 | / | 29 | 0.85 | 0.71 | 15 | /
Cc1ccc(/C=c2\sc3nc(-c4ccccc4Br)nn3c2=O)o1 | 1 | 20 | 0.51 | 0.8 | 49* | 3
CC(=O)C1=C(C)NC(SCC(=O)c2cc(Cl)ccc2Cl)=C(C#N)C1c1ccco1 (stereo not drawn) | 0.8 | -18 | 0.89 | 1.2 | 11 | 16
O=C(NCc1ccc(F)cc1)C1CCCN1C(=O)Nc1ccc(F)cc1 (stereo not drawn) | / | -16 | 0.92 | 1.2 | 8 | /
CSc1ccc(/C=N/Nc2nc(C)cc(=O)[nH]2)cc1 | 1.1 | -4 | 1 | 1 | 0 | -12
CCOC(=O)c1cc(-c2ccccc2)n(CC(=O)Nc2cc(OC)cc(OC)c2)c1C | 0.5 | -17 | 2.2* | 1.2 | -116 | /
O=C1c2ccccc2-c2nc3ncnn3c(-c3ccccc3Cl)c21 | 1 | 8 | 0.94 | 0.92 | 6 | -2
O=C(NCCc1c[nH]c2ccccc12)Nc1cccc2ccccc12 | 0.8 | 2 | 2.3* | 0.97 | -132 | 22
C[n+]1ccn(CC(=O)c2ccc(Br)cc2)c1 | 1 | -2 | 0.94 | 1 | 6 | -4
COc1ccc(CNC(=S)Nc2ccc(F)c(Cl)c2)cc1OC | 1 | -53 | 2.6* | 1.5 | -157 | 4
CC(C)N1CC(C(=O)Nc2ccccc2)CC1=O (stereo not drawn) | 0.9 | -15 | 1 | 1.2 | -2 | 7
COc1ccc(C(=O)NNC(=S)NC(=O)C(C)(C)C)cc1 | 1.7 | -109 | 1.1 | 2.1* | -6 | -71
COc1ccc(C2C(C(=O)Nc3cc(OC)c(OC)c(OC)c3)c3ccccc3C(=O)N2C)cc1 (stereo not drawn) | 2.2* | -36 | 2* | 1.4 | -102 | -123
Cc1oc(-c2ccccc2)nc1CC(=O)O | 0.9 | 0 | 1 | 1 | 0 | 12
O=C(Nc1nnc(-c2ccccc2F)s1)c1cccnc1 | 1.2 | 4 | 1.1 | 0.96 | -13 | -17
CNC[C@H]1Oc2ccc(NC(=O)Nc3ccc4c(c3)OCO4)cc2C(=O)N([C@H](C)CO)C[C@@H]1C | / | -4 | 2.2* | 1 | -116 | /
O=C(Nc1ccc(F)cc1F)Nc1csc2ccccc12 | / | 4 | 2.3* | 0.96 | -128 | /
COc1ccc(NC(=O)Nc2ccc3c(c2)C(=O)N([C@H](C)CO)C[C@H](C)[C@@H](CN(C)C(=O)Nc2ccc(C(F)(F)F)cc2)O3)cc1 | / | -12 | 2.1* | 1.1 | -111 | /
SMILES | bIAP activator | hIAP inh | mIAP activ | hIAP activ | mIAP inh | bIAP inhibitor
Oc1cccc(C=Nc2cccc3ccccc23)c1O | / | -5 | 0.62 | 1.1 | 38 | /
COc1cc(NC(=O)C2CCC(CNc3c(N4CCC(C)CC4)c(=O)c3=O)CC2)cc(OC)c1 (stereo not drawn) | 1.3 | 8 | 1.2 | 0.92 | -23 | -28
CC(C)COc1ccc(CNC(=S)NCc2ccccc2)cc1 | 0.7 | -5 | 3.7* | 1.1 | -274 | 35
COc1ccc(OCC(=O)N2CCN(C(=O)COc3ccc(Br)cc3)CC2)cc1 | 1 | 11 | 0.26 | 0.89 | 74* | 5
CC(C)n1nc(CC(=O)O)c2ccccc2c1=O | 1.1 | -10 | 0.95 | 1.1 | 5 | -12
Cc1ccc(OCc2ccc(C(=O)Nc3nc4ccccc4n3C)o2)c([N+](=O)[O-])c1 | 0.9 | -14 | 0.96 | 1.1 | 4 | 8
COc1ccc(Cn2c(C)c(C)c(C#N)c2NC(=O)Nc2cccc(C)c2)cc1 | 1.1 | -4 | 2.2* | 1 | -118 | -9
O=c1[nH]c2cc(Cl)c([N+](=O)[O-])nc2[nH]1 | 0.6 | 13 | 0.47 | 0.87 | 54* | 38
COc1ccc(/C=C(/C(=O)c2ccc(Cl)cc2Cl)n2cncn2)cc1 | 0.9 | -4 | 0.97 | 1 | 3 | 9
Cc1onc(-c2ccccc2)c1CNC(=O)Nc1ccc(F)cc1F | / | -19 | 1.4 | 1.2 | -44 | /
Cc1noc(C)c1NC(=O)N(C)C[C@H]1Oc2ccc(NC(=O)Nc3ccc(C(F)(F)F)cc3)cc2C(=O)N([C@H](C)CO)C[C@@H]1C | / | -10 | 2.5* | 1.1 | -155 | /
COc1ccc2cc(-c3cc(C(=O)O)c4ccccc4n3)ccc2c1 | 1 | 3 | 0.98 | 0.97 | 2 | -3
O=C1CCCc2ccccc2N1 | 1 | -22 | 0.96 | 1.2 | 4 | -2
CCCn1c(C(O)c2ccc3c(c2)OCO3)nc2ccccc21 (stereo not drawn) | 5.8* | -9 | 0.97 | 1.1 | 3 | -478
C=CCNC(=O)/C(C#N)=C\c1cc(Cl)c(OCC)c(OC)c1 | 0.8 | 6 | 1.1 | 0.94 | -8 | 23
C[C@H](CO)N1C[C@H](C)[C@@H](CN(C)S(=O)(=O)c2cccs2)Oc2ccc(NC(=O)Nc3ccc4c(c3)OCO4)cc2C1=O | / | 2 | 2.2* | 0.98 | -116 | /
Cc1cc(C)nc(NC(C)(C)C(=O)O)n1 | 0.9 | -3 | 1.1 | 1 | -15 | 10
CC(C)=CCCC1=CCC(/C(C)=N/NC(N)=O)CC1 (stereo not drawn) | 1 | 15 | 0.94 | 0.85 | 6 | 3
CN(C)S(=O)(=O)c1cccc(-c2nn(-c3ccccc3)cc2/C=C2\SC(=S)NC2=O)c1 | 2.1* | / | / | / | / | -108
COc1cccc2c1NC(C(=O)O)C1CC=CC21 (stereo not drawn) | 0.9 | -7 | 0.43 | 1.1 | 57* | 12
Cc1ccc(NC(=O)COc2ccccc2CNC(C)(C)CC(C)(C)C)cc1 | 30* | 11 | 1.6 | 0.89 | -58 | i
CCN(CC)CCn1c(NCc2nc3ccccc3n2Cc2ccccc2)nc2ccccc21 | 2* | 4 | 1.4 | 0.96 | -45 | -101
Cc1cccc(NC(=S)NNC(=S)NCc2ccccc2)c1 | 0.9 | -21 | 0.94 | 1.2 | 6 | 7
COc1ccccc1OCCC(=O)OCC(=O)Nc1cc(S(=O)(=O)N(C)C)ccc1Cl | 0.9 | 4 | 1.1 | 0.96 | -5 | 15
COCCN(C(=O)Cc1cccs1)C(C(=O)NC1CCCC1)c1ccc(OC)c(OC)c1 (stereo not drawn) | 1 | -43 | 1 | 1.4 | -1 | -1

Bioassay records deposited in PubChem by Sanford-Burnham Center for Chemical Genomics.
